From ChEMBL document CHEMBL1150277, “Benzofuran-based hybrid compounds for the inhibition of cholinesterase activity, beta amyloid aggregation, and abeta neurotoxicity” (J Med Chem, 2008)

Tests used:
Acetylcholinesterase = Acetylcholinesterase (Homo sapiens, UniProt P22303); assay: Inhibition of human recombinant AchE after 20 mins by Ellman's method
Cholinesterase = Cholinesterase (Homo sapiens, UniProt P06276); assay: Inhibition of human serum BuchE after 20 mins by Ellman's method
[1] = Inhibition of Amyloid beta 25-35 fibril formation
Outline: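 In vitro assay of Aβ25-35 fibril formation read by UV-vis measurements, with electron microscopy also used. IC50 is the inhibitor concentration that lowers fibril formation to 50% of the untreated control value.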

[2] = Lipophilicity, log P of the compound; format: physicochemical; settings: octanol/water
SH-SY5Y [3] = assay: Neuroprotective effect against Amyloid beta 25-35-induced neurotoxicity in human SH-SY5Y cells assessed as neuronal viability after 3 hrs by MTT assay; format: functional, cell-based
Outline: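 Human neuronal-like SH-SY5Y cells were incubated 3 h with 10 µM Aβ25-35 peptide, with or without compound at 1-30 µM. Viability was read by colorimetric MTT assay. IC50 is the concentration giving 50% inhibition of peptide toxicity, as mean ± SD of at least two independent experiments.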

SH-SY5Y [4] = assay: Neuroprotective effect against Amyloid beta 25-35-induced neurotoxicity in human SH-SY5Y cells assessed as neuronal viability at 10 to 30 uM after 3 hrs by MTT assay; format: functional
Outline: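 SH-SY5Y cells were exposed 3 h to 10 µM Aβ25-35 peptide, with or without varied compound concentrations. Viability was measured by MTT and expressed as percentage of control cells, as mean ± SD of three independent experiments. Comparison was against the untreated sample by ANOVA with Dunnett post hoc test.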

Acetylcholinesterase, sequence (P22303 whole entry): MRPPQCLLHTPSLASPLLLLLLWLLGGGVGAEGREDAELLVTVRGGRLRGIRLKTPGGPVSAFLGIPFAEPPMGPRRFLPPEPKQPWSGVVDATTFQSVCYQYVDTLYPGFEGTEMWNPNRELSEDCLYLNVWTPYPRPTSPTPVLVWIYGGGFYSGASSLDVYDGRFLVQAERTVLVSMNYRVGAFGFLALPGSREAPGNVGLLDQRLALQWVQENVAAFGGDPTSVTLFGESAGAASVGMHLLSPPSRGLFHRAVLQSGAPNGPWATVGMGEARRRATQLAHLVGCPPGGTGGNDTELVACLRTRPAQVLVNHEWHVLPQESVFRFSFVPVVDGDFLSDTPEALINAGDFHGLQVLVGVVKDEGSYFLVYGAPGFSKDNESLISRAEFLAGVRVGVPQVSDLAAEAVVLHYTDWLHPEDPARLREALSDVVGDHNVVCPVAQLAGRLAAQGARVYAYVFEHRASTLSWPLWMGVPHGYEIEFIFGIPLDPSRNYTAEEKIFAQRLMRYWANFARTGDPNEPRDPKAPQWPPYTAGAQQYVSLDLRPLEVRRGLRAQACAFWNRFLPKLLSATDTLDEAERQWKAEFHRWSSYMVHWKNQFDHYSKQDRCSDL
Cholinesterase, sequence (P06276 whole entry): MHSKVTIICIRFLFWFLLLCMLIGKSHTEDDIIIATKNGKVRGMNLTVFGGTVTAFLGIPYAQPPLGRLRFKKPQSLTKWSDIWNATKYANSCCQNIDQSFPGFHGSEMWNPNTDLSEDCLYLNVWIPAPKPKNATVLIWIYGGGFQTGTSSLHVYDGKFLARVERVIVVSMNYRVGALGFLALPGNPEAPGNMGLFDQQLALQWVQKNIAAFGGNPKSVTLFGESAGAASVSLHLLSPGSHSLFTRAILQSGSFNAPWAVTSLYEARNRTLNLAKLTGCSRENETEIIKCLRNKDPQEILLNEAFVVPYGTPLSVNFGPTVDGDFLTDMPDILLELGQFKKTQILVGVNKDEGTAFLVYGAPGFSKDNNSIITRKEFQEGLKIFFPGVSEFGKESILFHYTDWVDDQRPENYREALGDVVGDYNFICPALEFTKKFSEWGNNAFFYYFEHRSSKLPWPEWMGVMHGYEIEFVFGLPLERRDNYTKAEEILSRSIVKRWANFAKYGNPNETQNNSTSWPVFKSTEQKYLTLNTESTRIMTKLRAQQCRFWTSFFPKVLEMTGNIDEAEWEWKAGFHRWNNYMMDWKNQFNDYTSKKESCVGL

Row | SMILES | IC50 (Acetylcholinesterase) | IC50 (Cholinesterase) | IC50 [1] | logP [2] | IC50 (SH-SY5Y [3]) | Activity (SH-SY5Y [4])
1 | COc1ccc(C(=O)c2c(-c3ccc(OCCCCCCCN(C)Cc4ccccc4)cc3)oc3ccccc23)cc1 | 281 µM | 89.1 µM |  |  |  | 
2 | COc1cccc(C(=O)c2c(-c3ccc(OCCCCCCCN(C)Cc4ccccc4)cc3)oc3ccccc23)c1 | 127 µM | 21.7 µM |  |  |  | 
3 | Cc1ccc(C(=O)c2c(-c3ccc(OCCCCCCCN(C)Cc4ccccc4)cc3)oc3ccccc23)cc1 | 10.5 µM | 1.82 µM | 13 µM |  |  | 
4 | CN(CCCCCCCOc1ccc(-c2cc3ccccc3o2)cc1)Cc1ccccc1 | 32.6 µM | 0.28 µM | 7 µM | 6.8 |  | 
5 | COc1ccc(C(=O)c2c(-c3ccc(OCCCCCCCN(C)Cc4ccccc4)cc3)oc3ccccc23)cc1OC | 177 µM | 74.1 µM |  |  |  | 
6 | Cc1cccc(C(=O)c2c(-c3ccc(OCCCCCCCN(C)Cc4ccccc4)cc3)oc3ccccc23)c1 | 127 µM | 40.9 µM |  |  |  | 
7 | CN(CCCCCCCOc1ccc(-c2oc3ccccc3c2C(=O)c2ccccc2)cc1)Cc1ccccc1 | 40.7 µM | 38.1 µM | 12.5 µM | 8 | 5.6 µM | 63%
8 | CC(=O)c1c(-c2ccc(OCCCCCCCN(C)Cc3ccccc3)cc2)oc2ccccc12 | 17.4 µM | 1.83 µM |  |  |  | 
9 | COc1cc(/C=C/C(=O)CC(=O)/C=C/c2ccc(O)c(OC)c2)ccc1O [CURCUMIN] |  |  | 10 µM |  |  | 
